From ChEMBL document CHEMBL1287679, “Tuning hydrophobicity of highly cationic tetradecameric Gramicidin S analogues using adamantane amino acids” (Bioorg Med Chem, 2010)
In brackets after ≈: the same amount, converted by molar mass. Where a SMILES comes first, the peptide text is derived from it. [ ]: non-standard residue; d: D form. Gly(1-adamantyl) = N[C@H](C(=O)O)C12CC3CC(CC(C3)C1)C2; Orn = NCCC[C@H](N)C(=O)O

Assays:
[1] = system: Staphylococcus epidermidis; experiment: Antimicrobial activity against Staphylococcus epidermidis ATCC 12228 by broth dilution method; format: functional
Outline: (§1)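 Stored at −70 °C, grown at 35 °C on Columbia sheep-blood agar, then suspended in physiological saline to OD 0.1 AU at 595 nm and diluted 100× in saline. 2 µL inoculum was added to 50 µL cation-adjusted Mueller Hinton II broth. Peptides in methanol (4 g/L stock) were diluted in water, then two-fold in broth (64–1 mg/L). Incubation was 35 °C for 24–48 h. MIC is the lowest concentration inhibiting growth.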

Enterococcus faecalis = experiment: Antimicrobial activity against Enterococcus faecalis ATCC 29212 by broth dilution method; format: functional; outline: as §1
[2] = Therapeutic index, concentration required to achieve 100% hemolysis in erythrocyte to MIC for Escherichia coli ATCC 25922; details: erythrocytes
Outline: (§2)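 Therapeutic index was taken as the concentration for 100% haemolysis divided by MIC for the given strain.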

[3] = Toxicity in Erythrocyte assessed as concentration required to achieve 100% hemolysis after 4 hrs; format: cell-based
Outline: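 Heparinized fresh blood was centrifuged (1000g, 10 min, 10 °C). Erythrocytes were washed three times in 0.85% saline and diluted to a 1/25 packed volume. Peptides were prepared as a 1.5 mM stock in 30% DMSO/0.5 mM saline and serially two-fold diluted in triplicate rows. 1% Triton-X served as the full-lysis control. Incubation was 37 °C for 4 h, then centrifugation; supernatant was read. Value is the concentration giving 100% lysis.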

Escherichia coli = experiment: Antimicrobial activity against Escherichia coli ATCC 25922 by broth dilution method; format: functional; outline: as §1
Bacillus cereus = experiment: Antimicrobial activity against Bacillus cereus ATCC 11778 by broth dilution method; format: functional; outline: as §1
Staphylococcus aureus [4] = experiment: Antimicrobial activity against Staphylococcus aureus ATCC 29213 by broth dilution method; format: functional
Outline: (§3)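 Frozen (−70 °C) stocks grown at 35 °C on Columbia sheep-blood agar, suspended in physiological saline to OD595 0.1, diluted 100×; 2 µL inoculum into 50 µL cation-adjusted Mueller Hinton II broth in 96-well plates. Peptides dissolved in methanol (4 g/L), diluted in water, two-fold serial dilutions in broth (64–1 mg/L). Incubation at 35 °C, 24–48 h; MIC = lowest concentration inhibiting growth.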

Staphylococcus aureus [5] = experiment: Antimicrobial activity against methicillin-resistant Staphylococcus aureus N133 by broth dilution method; format: functional; outline: as §3
[6] = Therapeutic index, concentration required to achieve 100% hemolysis in erythrocyte to MIC for Staphylococcus aureus ATCC 29213; details: erythrocytes; read-out: Ratio; outline: as §2
Staphylococcus aureus [7] = experiment: Antimicrobial activity against methicillin-resistant Staphylococcus aureus isolate 1110301981 by broth dilution method; format: functional; outline: as §3
Staphylococcus aureus [8] = experiment: Antimicrobial activity against methicillin-resistant Staphylococcus aureus ATCC 43300 by broth dilution method; format: functional; outline: as §3
Staphylococcus aureus [9] = experiment: Antimicrobial activity against community acquired methicillin-resistant Staphylococcus aureus isolate 1110301146 by broth dilution method; format: functional; outline: as §3
Staphylococcus aureus [10] = experiment: Antimicrobial activity against methicillin-resistant Staphylococcus aureus ATCC 49775 by broth dilution method; format: functional; outline: as §3
Pseudomonas aeruginosa = experiment: Antimicrobial activity against Pseudomonas aeruginosa ATCC 27853 by broth dilution method; format: functional; outline: as §1
Staphylococcus aureus [11] = experiment: Antimicrobial activity against methicillin-resistant Staphylococcus aureus N229 by broth dilution method; format: functional; outline: as §3

| Structure (SMILES) | MIC [1] | MIC (Enterococcus faecalis) | selectivity ratio [2] | Activity [3] | MIC (Escherichia coli) | MIC (Bacillus cereus) | MIC (Staphylococcus aureus [4]) | MIC (Staphylococcus aureus [5]) | selectivity ratio [6] | MIC (Staphylococcus aureus [7]) | MIC (Staphylococcus aureus [8]) | MIC (Staphylococcus aureus [9]) | MIC (Staphylococcus aureus [10]) | MIC (Pseudomonas aeruginosa) | MIC (Staphylococcus aureus [11]) |
| --- | --- | --- | --- | --- | --- | --- | --- | --- | --- | --- | --- | --- | --- | --- | --- |
| CC(C)C[C@@H]1NC(=O)[C@H](CCCN)NC(=O)[C@H](C23CC4CC(CC(C4)C2)C3)NC(=O)[C@H](CCCN)NC(=O)[C@@H]2CCCN2C(=O)[C@@H](Cc2ccccc2)NC(=O)[C@H](CCCN)NC(=O)[C@H](CC23CC4CC(CC(C4)C2)C3)NC(=O)[C@H](CCCN)NC(=O)[C@H](C(C)C)NC(=O)[C@H](CCCN)NC(=O)[C@@H]2CCCN2C(=O)[C@@H](Cc2ccccc2)NC(=O)[C@H](CCCN)NC1=O | 4 µg/mL (≈ 2.24 µM) | 16 µg/mL (≈ 8.98 µM) | 2 | 31.3 µM | 16 µg/mL (≈ 8.98 µM) | 4 µg/mL (≈ 2.24 µM) | 8 µg/mL (≈ 4.49 µM) | 32 µg/mL (≈ 18 µM) | 3.9 | 16 µg/mL (≈ 8.98 µM) | 16 µg/mL (≈ 8.98 µM) | 16 µg/mL (≈ 8.98 µM) | 16 µg/mL (≈ 8.98 µM) | 16 µg/mL (≈ 8.98 µM) | 16 µg/mL (≈ 8.98 µM) |
| CC(C)[C@@H]1NC(=O)[C@H](CCCN)NC(=O)[C@@H]2CCCN2C(=O)[C@@H](Cc2ccccc2)NC(=O)[C@H](CCCN)NC(=O)[C@H](CC23CC4CC(CC(C4)C2)C3)NC(=O)[C@H](CCCN)NC(=O)[C@H](C(C)C)NC(=O)[C@H](CCCN)NC(=O)[C@@H]2CCCN2C(=O)[C@@H](Cc2ccccc2)NC(=O)[C@H](CCCN)NC(=O)[C@H](CC23CC4CC(CC(C4)C2)C3)NC(=O)[C@H](CCCN)NC1=O | 8 µg/mL (≈ 4.49 µM) | 8 µg/mL (≈ 4.49 µM) | 3.9 | 31.3 µM | 32 µg/mL (≈ 18 µM) | 8 µg/mL (≈ 4.49 µM) | 8 µg/mL (≈ 4.49 µM) | 8 µg/mL (≈ 4.49 µM) | 3.9 | 8 µg/mL (≈ 4.49 µM) | 8 µg/mL (≈ 4.49 µM) | 8 µg/mL (≈ 4.49 µM) | 8 µg/mL (≈ 4.49 µM) | 8 µg/mL (≈ 4.49 µM) | 8 µg/mL (≈ 4.49 µM) |
| CC(C)[C@@H]1NC(=O)[C@H](CCCN)NC(=O)[C@@H]2CCCN2C(=O)[C@@H](Cc2ccccc2)NC(=O)[C@H](CCCN)NC(=O)[C@H](CC23CC4CC(CC(C4)C2)C3)NC(=O)[C@H](CCCN)NC(=O)[C@H](C23CC4CC(CC(C4)C2)C3)NC(=O)[C@H](CCCN)NC(=O)[C@@H]2CCCN2C(=O)[C@@H](Cc2ccccc2)NC(=O)[C@H](CCCN)NC(=O)[C@H](CC23CC4CC(CC(C4)C2)C3)NC(=O)[C@H](CCCN)NC1=O | 4 µg/mL (≈ 2.13 µM) | 8 µg/mL (≈ 4.27 µM) | 1 | 15.6 µM | 32 µg/mL (≈ 17.1 µM) | 4 µg/mL (≈ 2.13 µM) | 16 µg/mL (≈ 8.54 µM) | 16 µg/mL (≈ 8.54 µM) | 1 | 16 µg/mL (≈ 8.54 µM) | 16 µg/mL (≈ 8.54 µM) | 32 µg/mL (≈ 17.1 µM) | 16 µg/mL (≈ 8.54 µM) | 16 µg/mL (≈ 8.54 µM) | 16 µg/mL (≈ 8.54 µM) |
| CC(C)C[C@@H]1NC(=O)[C@H](CCCN)NC(=O)[C@H](C23CC4CC(CC(C4)C2)C3)NC(=O)[C@H](CCCN)NC(=O)[C@@H]2CCCN2C(=O)[C@@H](Cc2ccccc2)NC(=O)[C@H](CCCN)NC(=O)[C@H](CC23CC4CC(CC(C4)C2)C3)NC(=O)[C@H](CCCN)NC(=O)[C@H](C23CC4CC(CC(C4)C2)C3)NC(=O)[C@H](CCCN)NC(=O)[C@@H]2CCCN2C(=O)[C@@H](Cc2ccccc2)NC(=O)[C@H](CCCN)NC1=O | 8 µg/mL (≈ 4.27 µM) | 8 µg/mL (≈ 4.27 µM) | 1 | 15.6 µM | 32 µg/mL (≈ 17.1 µM) | 4 µg/mL (≈ 2.13 µM) | 16 µg/mL (≈ 8.54 µM) | 8 µg/mL (≈ 4.27 µM) | 1 | 8 µg/mL (≈ 4.27 µM) | 16 µg/mL (≈ 8.54 µM) | 8 µg/mL (≈ 4.27 µM) | 16 µg/mL (≈ 8.54 µM) | 16 µg/mL (≈ 8.54 µM) | 8 µg/mL (≈ 4.27 µM) |
| NCCC[C@@H]1NC(=O)[C@H](CC23CC4CC(CC(C4)C2)C3)NC(=O)[C@H](CCCN)NC(=O)[C@H](C23CC4CC(CC(C4)C2)C3)NC(=O)[C@H](CCCN)NC(=O)[C@@H]2CCCN2C(=O)[C@@H](Cc2ccccc2)NC(=O)[C@H](CCCN)NC(=O)[C@H](CC23CC4CC(CC(C4)C2)C3)NC(=O)[C@H](CCCN)NC(=O)[C@H](C23CC4CC(CC(C4)C2)C3)NC(=O)[C@H](CCCN)NC(=O)[C@@H]2CCCN2C(=O)[C@@H](Cc2ccccc2)NC1=O | 32 µg/mL (≈ 16.3 µM) | 32 µg/mL (≈ 16.3 µM) | 0.12 | 7.8 µM | 64 µg/mL (≈ 32.5 µM) | 2 µg/mL (≈ 1.02 µM) | 64 µg/mL (≈ 32.5 µM) | 32 µg/mL (≈ 16.3 µM) | 0.1 | 32 µg/mL (≈ 16.3 µM) | 32 µg/mL (≈ 16.3 µM) | 32 µg/mL (≈ 16.3 µM) | 32 µg/mL (≈ 16.3 µM) | 64 µg/mL (≈ 32.5 µM) | 32 µg/mL (≈ 16.3 µM) |
| CC(C)C[C@@H]1NC(=O)[C@H](CCCCN)NC(=O)[C@H](C(C)C)NC(=O)[C@@H]2CCCN2C(=O)[C@@H](Cc2ccc(O)cc2)NC(=O)[C@H](CC(C)C)NC(=O)[C@H](CCCCN)NC(=O)[C@H](C(C)C)NC(=O)[C@H](CCCCN)NC(=O)[C@H](CC(C)C)NC(=O)[C@@H]2CCCN2C(=O)[C@@H](Cc2ccc(O)cc2)NC(=O)[C@H](C(C)C)NC(=O)[C@H](CCCCN)NC1=O (cyclo(KLKV[dY]PLKVKL[dY]PV)) | – | – | – | 3.9 µM | – | – | – | – | – | – | – | – | – | – | – |
| CC(C)C[C@@H]1NC(=O)[C@H](CCCN)NC(=O)[C@H](C(C)C)NC(=O)[C@@H]2CCCN2C(=O)[C@@H](Cc2ccccc2)NC(=O)[C@H](CC(C)C)NC(=O)[C@H](CCCN)NC(=O)[C@H](C(C)C)NC(=O)[C@H](CCCN)NC(=O)[C@H](CC(C)C)NC(=O)[C@@H]2CCCN2C(=O)[C@@H](Cc2ccccc2)NC(=O)[C@H](C(C)C)NC(=O)[C@H](CCCN)NC1=O (cyclo(L[Orn]V[Orn]L[dF]PV[Orn]L[Orn]V[dF]P)) | 8 µg/mL (≈ 5.06 µM) | 8 µg/mL (≈ 5.06 µM) | 0.1 | 3.9 µM | 64 µg/mL (≈ 40.5 µM) | 4 µg/mL (≈ 2.53 µM) | 16 µg/mL (≈ 10.1 µM) | – | 0.2 | – | – | – | – | 32 µg/mL (≈ 20.2 µM) | – |
| CC(C)C[C@@H]1NC(=O)[C@H](CCCCN)NC(=O)[C@H](C(C)C)NC(=O)[C@@H]2CCCN2C(=O)[C@@H](Cc2ccc(O)cc2)NC(=O)[C@H](CC(C)C)NC(=O)[C@H](CCCCN)NC(=O)[C@H](C(C)C)NC(=O)[C@H](CCCCN)NC(=O)[C@H](CC(C)C)NC(=O)[C@@H]2CCCN2C(=O)[C@@H](Cc2ccc(O)cc2)NC(=O)[C@H](C(C)C)NC(=O)[C@H](CCCCN)NC1=O (cyclo(VKLKV[dY]PLKVKL[dY]P)) | 64 µg/mL (≈ 38.3 µM) | 32 µg/mL (≈ 19.2 µM) | – | – | > 64 µg/mL | 32 µg/mL (≈ 19.2 µM) | > 64 µg/mL | – | – | – | – | – | – | > 64 µg/mL | – |
| NCCC[C@@H]1NC(=O)[C@H](C23CC4CC(CC(C4)C2)C3)NC(=O)[C@H](CCCN)NC(=O)[C@@H]2CCCN2C(=O)[C@@H](Cc2ccccc2)NC(=O)[C@H](CCCN)NC(=O)[C@H](C23CC4CC(CC(C4)C2)C3)NC(=O)[C@H](CCCN)NC(=O)[C@@H]2CCCN2C(=O)[C@@H](Cc2ccccc2)NC1=O (cyclo([Orn][dF]P[Orn][Gly(1-adamantyl)][Orn][dF]P[Orn][Gly(1-adamantyl)])) | 4 µg/mL (≈ 3.01 µM) | 8 µg/mL (≈ 6.03 µM) | 62.5 | 500 µM | 16 µg/mL (≈ 12.1 µM) | 8 µg/mL (≈ 6.03 µM) | 8 µg/mL (≈ 6.03 µM) | 8 µg/mL (≈ 6.03 µM) | 62.5 | 8 µg/mL (≈ 6.03 µM) | – | 8 µg/mL (≈ 6.03 µM) | – | 8 µg/mL (≈ 6.03 µM) | 8 µg/mL (≈ 6.03 µM) |
